Shown are actives, neighbours in structure and some others; about 2.2% of the full set was active somewhere.
14-3-3 Bad inh – disrupts binding of bovine 14-3-3 zeta to phospho-Bad peptide; hit rate 0.71% among 220,000; TR-FRET 14-3-3zeta/Dy647-pBad peptide displacement, 1 h; inhibition, % at 21.7 µM;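 active = inhibition above about 70%, limit read from the data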
RanGTP-Impb inh – disruptors of Ran-importin-beta complex formation – biochemical, FRET, CFP-Ran, YFP-importin-beta, homogeneous, primary screen. cell-free CFP-Ran/YFP-importin-beta FRET ratio. hit rate 1.1% among 300,000. inhibition, % (no concentration beside the values). AID 2216;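 active = more than half of the replicate wells show a fall in the fluorescence ratio signal beyond about 16%, limit read from the data, passing the limit was not always enough; inconclusive = exactly half of the replicate wells pass the set limit; inactive = fewer than half of replicates pass the limit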
Hck Nef HTS – inhibitors of human Hck kinase activated by Nef | Recombinant Hck-YEEI plus Nef, Z-Lyte FRET kinase assay | AID 463187 | P08631 | inhibition, % at 20 µM | hit rate 0.68% among 220,000;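 active = Hck-Nef kinase inhibition above about 50%, limit read from the data; inactive = inhibition below that limit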
Target sequence (P08631 whole entry, looked up): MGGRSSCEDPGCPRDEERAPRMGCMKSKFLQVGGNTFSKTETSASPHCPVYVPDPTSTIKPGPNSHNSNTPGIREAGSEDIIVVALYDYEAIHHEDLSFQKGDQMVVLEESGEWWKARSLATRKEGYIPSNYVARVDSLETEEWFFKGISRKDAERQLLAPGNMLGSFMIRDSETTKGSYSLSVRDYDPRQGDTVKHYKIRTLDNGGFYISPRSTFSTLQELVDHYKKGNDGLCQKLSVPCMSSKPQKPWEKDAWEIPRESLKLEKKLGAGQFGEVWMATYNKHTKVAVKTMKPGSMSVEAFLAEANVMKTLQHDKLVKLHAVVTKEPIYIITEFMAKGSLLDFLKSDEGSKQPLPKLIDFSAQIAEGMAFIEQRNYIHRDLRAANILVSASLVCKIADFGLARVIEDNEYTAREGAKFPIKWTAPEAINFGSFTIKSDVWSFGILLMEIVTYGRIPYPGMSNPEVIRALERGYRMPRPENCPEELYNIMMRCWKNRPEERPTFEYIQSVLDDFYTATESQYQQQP
Runt-SMMHC FRET – blocks binding of human RUNX1 Runt domain to CBFb-SMMHC | Q01196+Q13951 | Cerulean-Runt/Venus-CBFb-SMMHC FRET ratio 530/480, 1 h | inhibition, % at 20 µM | hit rate 0.74% among 220,000 | AID 1434;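 active = mean inhibition across duplicate retests at 20 µM reaching about 50%, limit read from the data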;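 also: inhibitors lower the FRET ratio by blocking Runt binding to CBFb-SMMHC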
Runt-CBFb FRET – blocks binding of human RUNX1 Runt domain to CBFb. Q01196+Q13951. AID 1496. inhibition, % at 20 µM. hit rate 0.46% among 220,000. Cerulean-Runt/Venus-CBFb FRET ratio 530/480, 1 h;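 active = inhibition over about 50% at 20 µM in the single-dose screen, limit read from the data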
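Assay system: Cerulean-tagged RUNX1 Runt domain (FRET donor) fusion protein / Amount: 100 nM each of Venus-CBFb and Cerulean-Runt domain / Medium: Tris buffer pH 7.5 with salts and BSA / Also added: Venus-CBFb 100 nM / Schedule: 1 h complex formation plus 1 h compound treatment, room temperature / Signal: FRET fluorescence / Read-out: loss of energy transfer signal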
TbHK1 inh – blocks Trypanosoma brucei hexokinase 1 activity. recombinant TbHK1, G6PDH-coupled NADH A340. inhibition, % at 10 µM. hit rate 0.11% among 220,000. AID 1430;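 active = inhibition of 50% or more in the single-dose primary screen; inactive = inhibition below 50%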
A number is an active result; i = inactive; ? = inconclusive; nt = no result shown; [ ] = remark or other dose.

SMILES	14-3-3 Bad inh	RanGTP-Impb inh	Hck Nef HTS	Runt-SMMHC FRET	Runt-CBFb FRET	TbHK1 inh
COCCNC(=O)c1c(N)n(/N=C/c2ccc(F)cc2)c2nc3ccccc3nc12	i	?	i	i	i	i
COCCOC(=O)C(C#N)c1nc2ccccc2nc1N1CCCC1 (stereo not given)	i	i	i	i	i	i
Cc1cccc(C(=O)Nc2sc(C(=O)N3CCCC3)c(C)c2C#N)c1	i	i	i	i	i	i
O=C(NCCCN1CCOCC1)c1ccccc1	81	i	i	i	i	i
CCOC(=O)CSc1nnc(-c2cc(OC)c(OC)c(OC)c2)o1	i	i	i	i	i	i
Cc1ccc(C)c(NC2=CC(=O)CC(C)(C)C2)c1C#N	75.7	i	i	i	i	i
CCC(CC)C(=O)NCc1ccc(OC)cc1	76	i	i	i	i	i
Cc1c(OCC(=O)OC(C)(C)C)ccc2c3c(c(=O)oc12)CCC3	i	i	i	i	i	i
CCOC(=O)C(C)Sc1nc2c(c(-c3cccs3)c1C#N)CCC2 (stereo not given)	i	109	i	i	i	i
CC(=O)c1ccc(N2C(=NC(=O)C3CCCCC3)SC3CS(=O)(=O)CC32)cc1 (stereo not given)	nt	i	nt	nt	nt	nt
CCCc1cc(=O)oc2c(C)c(O[C@@H]3O[C@H](CO)[C@@H](O)[C@H](O)[C@H]3O)ccc12	nt	i	nt	nt	nt	nt
O=C(CSc1nc2ccccc2c2nc3ccccc3n12)NCc1ccco1	i	i	82	i	i	i
CCN(CCNC(=O)C1CCCN(Cc2nc(-c3ccc(OC)cc3)oc2C)C1)c1ccccc1 (stereo not given)	86	i	i	i	i	i
O=c1[nH]c(N/N=C/c2ccccc2)nc2ccccc12	i	?	i	50.5	i	i
N#CC1=C(O)CCCn2c1nc1ccccc1c2=O	i	i	i	i	i	i
Cc1cc(Oc2nc3ccccn3c(=O)c2/C=C(\C#N)C(=O)NC2CCS(=O)(=O)C2)ccc1Cl (stereo not given)	nt	58.6	nt	nt	nt	nt
COc1cccc2c1C(=O)c1c(O)c3c(c(O)c1C2=O)C[C@@](O)(C(=O)CO)C[C@@H]3O[C@H]1C[C@H](N)[C@H](O)[C@H](C)O1	96[fluorescence artefact?]	i	i	i	i	i
NS(=O)(=O)c1ccc(O)c(NC(=O)c2ccc([N+](=O)[O-])cc2)c1	i	i	i	i	i	i
N#C/C(=C\c1ccc(N2CCOCC2)o1)C(=O)NCC1CCCO1 (stereo not given)	i	i	i	i	i	i
CC1C2(C)OCC(C#N)(C(=N)O2)C1(C#N)C#N (stereo not given)	i	i	i	51	i	i
CCC(C)NS(=O)(=O)c1ccc(OC)c(Cl)c1Cl (stereo not given)	i	i	i	i	i	i
O=C(O)c1ccc(N/N=C/c2ccc(-c3cc(Cl)ccc3Cl)o2)cc1	i	83.3	i	80.3	69.8	i
CSc1sc(C(=O)NC(=O)NCc2ccncc2)c(C)c1-c1ccon1	i	i	i	i	i	i
Cn1c(=O)[nH]c(=O)c2c1nc(N1CCOCC1)n2CCSc1ncccn1	nt	nt	i	nt	nt	i
CCOC(=O)c1c(-c2ccccc2)csc1NC(=O)c1cccc(N2C(=O)CCC2=O)c1	i	i	i	i	i	i
SMILES	14-3-3 Bad inh	RanGTP-Impb inh	Hck Nef HTS	Runt-SMMHC FRET	Runt-CBFb FRET	TbHK1 inh
Nc1nonc1C(=O)NCCNCc1ccccc1OCc1ccc(F)cc1	i	18	i	i	i	i
O=[N+]([O-])c1cccc(/C=N/n2cnnc2)c1O	i	i	i	i	i	i
CCCCCCc1cc2cc(-c3nnc(-c4ccccc4OC)o3)c(=O)oc2cc1O	i	136	i	58	i	i
CCOc1cc(/C=C(\C#N)C(=O)Nc2ccccc2[N+](=O)[O-])ccc1OCc1cccc2ccccc12	i	nt	55	i	i	i
COc1ccccc1NC(=O)Cc1nnc(SCC(=O)NC2CCCCC2)n1C	nt	i	nt	nt	nt	nt
Cc1onc(-c2ccccc2)c1C(=O)Nc1sc2c(c1C#N)CCC2	i	46	i	i	i	i
CCn1c(=N)n(CC(=O)c2cccc([N+](=O)[O-])c2)c2ccccc21	74[fluorescence artefact?]	i	i	i	i	i
COc1ccc(-c2cc(C(=O)N(C)Cc3ccc(F)cc3)c3ccccc3n2)cc1OC	nt	i	nt	nt	nt	nt
CN1c2ccc(Cl)cc2C(=O)NC1C1CC=CCC1 (stereo not given)	i	30	i	95	i	i
COc1cc(C(=S)N2CCCC2)ccc1O	i	i	i	66.5	i	i

Screening data deposited in PubChem by several laboratories.
